Hits are enriched below; roughly 9.4% of the tested compounds scored in any of these assays.
L major viab = Leishmania major promastigote growth inhibition | hit rate 9% among 200,000 | AID 1063 | inhibition, % at 10 µM | Leishmania major promastigotes, resazurin fluorescence viability; in the data active means inhibition above about 50%;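 further: promastigotes grown with compound for 44 hours at 28 °C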
SKKanGAS inh = blocks kanamycin growth of S. pyogenes SKKanGAS strain | BacTiter-Glo, 6 h | inhibition, % at 7.5 µM | hit rate 1.3% among 300,000 | AID 1662;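 active means mean replicate score, as percent of positive control median, at least 50; inconclusive means mean below 50 but one replicate at or above 50; inactive means mean and every replicate below 50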;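 further: strain carries kanamycin resistance gene driven by streptokinase promoter and grows in 40 µg/ml kanamycin; loss of luminescence reflects streptokinase promoter inhibition or plain growth inhibition; 0% = median of DMSO wells and 100% = positive control at its reference dose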
Mdm2-MdmX inh = disrupts the human Mdm2-MdmX interaction | SaOS-2 split-luciferase Mdm2/MdmX complementation, luminescence | O15151+Q00987 | AID 485346 | hit rate 3% among 330,000 | inhibition, % at 8 µM;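 active means inhibition of at least 50% at 8 µM in the primary screen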
Beta apoptosis = beta cell apoptosis inhibition; INS-1E cytokine-induced death, ATP luminescence, 48 h; percent of positive-control rescue, neutral wells zero; protection from apoptosis, % (test concentration not listed); hit rate 0.8% among 300,000; AID 435005;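 active means Every replicate reaches about 75%, or at least half do and their mean reaches it too, limit read from the data; inconclusive means At least half of replicates reach the limit but their mean does not; inactive means Under half of replicates reach the limit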;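 further: 0% = cytokine-treated negative control wells and 100% = positive control rescue; higher means more ATP so stronger rescue from cytokine killing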
T cruzi inh = blocks replication of Trypanosoma cruzi | T. cruzi beta-gal in NIH3T3, luminescence, 90 h | inhibition, % (no concentration beside the values) | hit rate 1.4% among 300,000;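 active means mean inhibition across valid replicates above about 55%, limit read from the data; inconclusive means mean below that limit but half or more replicates reach it; inactive means mean below it, under half of replicates reach it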;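 further: signal also drops with host cell toxicity which is not excluded here; 0% = plate median of DMSO wells and 100% = zero luminescence signal; higher percent means less beta-gal luminescence so fewer parasites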
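Incubation – ≥90 h infection period, 3 h prior cell attachment · System – NIH/3T3 fibroblasts plus reporter T. cruzi · Doses – compound pinned at 50 nL/well, DMSO · Read-out basis – percent inhibition of parasite-derived β-gal signal · Signal – luminescent β-galactosidase signal after 60 min lysis · Also added – 5000 T. cruzi trypomastigotes/well · Medium – Low-serum DMEM with 2% FBS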
CSC inhib = cancer stem cell inhibition. hit rate 1.1% among 300,000. AID 2717. cancer stem cell-like cells viability, luminescence. inhibition, % at 7.5 µM; in the data active means inhibition above about 75%; inconclusive means no clear call, values can overlap the other calls; tested in HMLE shEcad cells
Mdm2 MdmX conf = confirmation of human Mdm2/MdmX interaction inhibitors; shares compounds with Mdm2-MdmX inh; hit rate 55% among 10,000; Mdm2-MdmX binding, luminescent assay; inhibition, % at 8 µM; in the data active means inhibition above about 40%
Full FLuc ctr = inhibits full-length luciferase, flagging false Mdm2/MdmX hits; shares compounds with Mdm2-MdmX inh; SaOS-2 full-length luciferase counterscreen, luminescence; inhibition, % at 8 µM; hit rate 77% among 6,200;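 active means mean inhibition at 8 µM reaching about 37%, which flags the compound as non-specific, limit read from the data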;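 further: p53-null SaOS-2 cells with luciferase driven by a doxycycline-inducible promoter; compound on cells about two nights before reading with doxycycline added after day one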
* = called active by the depositor; ? = inconclusive; . = no result given.

SMILES	L major viab	SKKanGAS inh	Mdm2-MdmX inh	Beta apoptosis	T cruzi inh	CSC inhib	Mdm2 MdmX conf	Full FLuc ctr
COc1ccc(Oc2ncc(CN3CCN(c4ccccc4)CC3)s2)cc1	-0.6	-1.7	-6.0	5.2	7.6	.	.	.
Cc1ccc(-n2cc(C(=O)c3ccc(N4CCN(C)CC4)cc3)nn2)cc1Cl	100.5*	9.4	98.0*	-1.6	13.5	.	4.1	.
Cc1ccccc1NC(=O)c1cc2c(=O)n3cccc(C)c3nc2s1	.	-5.5	30.8	10.0	9.1	12.1	.	.
CCOC(=O)c1ccc(Nc2cc(C)nc(-c3ccccc3)n2)cc1	.	-0.2	55.6*	7.2	27.1	97.1*	66.2*	56.9*
O=C1CC2(CCN(C(=O)c3cccc([N+](=O)[O-])c3)CC2)Oc2ccccc21	.	12.6	-6.7	2.8	-4.8	5.6	.	.
COc1cc(/C=C/C(=O)O)cc(S(=O)(=O)N2CCc3ccccc3C2)c1OC	-2.7	-0.5	-15.2	-2.1	-17.3	-0.9	.	.
CCOC(=O)c1sc(NC(=O)C2CCCCC2)nc1C	.	-3.4	-41.0	-2.0	-0.9	5.0	.	.
O=C(Nc1ccc(F)cc1)Nc1cc(OCC(F)(F)F)cc(OCC(F)(F)F)c1	98.8*	77.9*	89.4*	105.9*	44.3	50.6	90.5*	52.0*
CC(/C=C/C(=O)c1ccc(C)cc1)=C\c1ccccc1	0.6	30.3	19.6	-7.1	1.9	16.2	.	.
Cc1cccc(C(=O)OCC(=O)N(CC(C)C)c2c(N)n(Cc3ccccc3)c(=O)[nH]c2=O)c1C	.	.	9.5	.	.	.	.	.
COc1ccc(S(=O)(=O)N2CCc3ccccc32)cc1C(=O)Nc1ccc(C(N)=O)cc1	.	3.6	97.8*	58.0	11.3	43.4	60.0*	66.3*
COc1ccc(N2C(=O)C(CC(=O)Nc3ccccc3)N(Cc3ccc4c(c3)OCO4)C2=O)cc1 (stereo not given)	6.7	-3.6	15.1	-3.8	25.1	-3.7	.	.
Cc1cccc(C)c1NS(=O)(=O)c1cc2c3c(c1)CCN3C(=O)CC2	.	0.9	21.9	-1.3	1.0	-2.3	.	.
CCN(CC)C(=O)Cn1cc(S(=O)(=O)CC(=O)Nc2cc(OC)ccc2OC)c2ccccc21	.	0.3	6.2	.	9.8	-1.6	.	.
Cn1c(Cl)c(/C=N/OC(=O)c2ccc(Cl)cc2)c2ccccc21	-4.8	-15.9	-0.3	-8.3	5.1	2.5	.	.
Cc1cc2c(OCC(O)CNCc3ccco3)cccc2[nH]1 (stereo not given)	.	-3.6	-22.5	-5.3	33.4	-9.1	.	.
C[C@H](CO)N1C[C@H](C)[C@@H](CN(C)S(=O)(=O)c2cn(C)cn2)Oc2ccc(NS(=O)(=O)c3ccccc3)cc2C1=O	.	.	-20.2	0.6	.	-4.0	.	.
COc1ccc(/C=N/Nc2nc(Nc3ccccc3)nc(N3CCCC3)n2)cc1[N+](=O)[O-]	-1.9	25.9	97.4*	.	28.5	37.3	92.5*	60.8*
CN(C)CCn1c(N)nc2ccccc21	.	0.4	17.0	-2.0	-3.3	-14.8	.	.
C(=N\Nc1nc(N2CCOCC2)nc(N2CCOCC2)n1)/c1ccco1	-5.2	-6.2	14.1	-3.1	9.0	-3.2	.	.
CCOC(=O)NC(=O)CSc1nc(C)cc(C(F)(F)F)c1C#N	-0.5	-2.2	58.9*	-12.6	0.2	-3.0	14.8	.
O=C(CN(c1cccc(Br)c1)S(=O)(=O)c1ccccc1)N/N=C/c1cc([N+](=O)[O-])ccc1O	.	118.9*	51.6*	.	-17.9	22.7	35.2	.
COc1cccc(CNC(=O)c2cc3oc4ccccc4c3n2C)c1OC	-6.5	-6.5	97.2*	-4.8	-1.6	37.0	95.8*	47.1*
O=C1CCC(C(=O)Nc2cc(C(F)(F)F)ccc2-n2cncn2)=NN1	.	0.6	16.7	.	1.1	11.4	.	.
COc1cccc(/C=N\NS(=O)(=O)c2ccccc2)c1OC	.	-0.2	32.0	-5.9	-0.2	-5.6	.	.
SMILES	L major viab	SKKanGAS inh	Mdm2-MdmX inh	Beta apoptosis	T cruzi inh	CSC inhib	Mdm2 MdmX conf	Full FLuc ctr
COc1cc2cc(CCOC(=O)c3ccc(C(F)(F)F)cc3)oc(=O)c2cc1OC	.	.	10.4	-0.5	.	19.4	.	.
COc1ccc(CN(CCC(c2ccccc2)c2ccc(OC(C)C)cc2)C(=O)CCl)cc1OC (stereo not given)	100.0*	-3.4	100.5*	9.2	25.1	?	85.2*	55.1*
CCN(C[C@H]1N[C@@](Cc2ccccc2)(C(=O)OC)[C@H]2C(=O)N(C)C(=O)[C@@H]12)C(=O)Nc1ccc(C(F)(F)F)cc1	.	.	13.1	-6.9	.	-17.0	.	.
COc1ccc2nc(SCC(=O)NCC(F)(F)F)[nH]c2c1	-7.1	0.4	10.2	-2.1	-16.1	10.6	.	.
FC(F)(F)c1cccc(-c2nc3nc(Cl)c(Cl)nc3[nH]2)c1	.	?	80.1*	99.1*	-1.8	75.6*	74.8*	69.4*
CC1(C(=O)OCC(=O)Nc2cccc(S(=O)(=O)NC3=NCCCCC3)c2)CC1(Cl)Cl (stereo not given)	0.1	1.6	2.1	-7.6	7.6	0.5	.	.
CCC(C(=O)O/N=C(\N)c1ccc(Cl)cc1)c1ccccc1 (stereo not given)	9.2	0.4	64.1*	-2.8	3.2	-12.2	13.8	.
Clc1ccc(-n2ncc3c(N4CCCCCC4)ncnc32)cc1	-4.2	10.8	91.3*	.	-14.0	59.3	87.8*	97.7*
CSc1c(CC(=O)Nc2ccccc2C(F)(F)F)n(Cc2ccccc2)c2ccccc12	3.5	-5.4	74.5*	10.7	7.7	6.4	39.6	107.0*
CCN1CCN(c2cc(C(C)(C)C)nc3c(-c4ccccc4)c(C)nn23)CC1	95.8*	2.8	53.9*	64.2	49.8	139.8*	52.6*	66.6*
ClCc1nc2ccccc2c2ccccc12	.	-3.2	51.7*	26.2	-5.8	23.7	25.6	.
CN(NC(=O)c1cccc(Cl)c1)c1nc(-c2ccccc2)nnc1C(F)(F)F	-2.8	10.1	58.8*	7.9	.	14.7	56.6*	53.4*
CC(=O)/C(C#N)=C1\NC(=O)C(Cc2cc(Cl)ccc2Cl)S1 (stereo not given)	.	14.8	95.8*	14.2	5.9	71.6	82.8*	31.2
COc1ccc([C@H]2CC(=O)C=C(c3cc(Br)ccc3OC)C2)cc1	.	.	50.0*	3.6	.	.	43.8*	46.6*
Cn1c(=O)oc2cc(S(=O)(=O)N3CCCc4ccccc43)ccc21	8.2	-6.4	54.6*	-5.9	-10.9	72.7	59.2*	65.2*
COc1ccc(NC(=O)[C@H](C)NC(=O)C2CCN(S(=O)(=O)c3ccc(C)cc3)CC2)cc1OC	.	8.0	17.1	2.2	-9.1	9.9	.	.
CC(C)(CO)NCc1c(OCc2ccc(Cl)cc2)ccc2ccccc12	.	-0.4	54.6*	11.5	33.3	24.2	29.2	.
Fc1ccc(-c2cnc3n2CCCCC3)cc1	9.1	0.5	17.6	0.5	-15.7	-9.2	.	.
